Published values collected from several papers.
Compare with care: the assays were run in different laboratories. pEC50, pIC50: −log10 of the molar value. Values after ≈ are worked out from the molar mass of the structure shown.

Cc1ccc(-c2nc3ccc(C)cn3c2CC(=O)N(C)C)cc1  MIC (Mycobacterium kansasii; microbial growth; 6 days): > 50 µM
Cl.O[C@]12C=C(c3nccc4c3[nH]c3ccccc34)[C@@H]3CCN(CCCC/C=C\CC1)C[C@@]31C[C@@H]3/C=C\CCCCN3[C@H]12  IC50 (SK-MEL; cell growth or viability, neutral red; 48 h): 0.57 µg/mL
COc1ccc(/C=C\c2cc(F)c(OC)c(OC)c2)cc1O  GI50 (BXPC-3; cell growth or viability, SRB; 48 h): 0.745 µg/mL (≈ 2.45 µM)
C=C1CC[C@H](O)C/C1=C/C=C1\CCC[C@]2(C)[C@@H]([C@H](C)CCCC(C)C)CC[C@@H]12  pEC50 (Hepatitis C virus; viral replication, inhibitor, luciferase; GETYPE2A; 5 days, replicon): 5.07
COc1c(C)c2c(c(O)c1C/C=C(\C)CCC(=O)O)C(=O)OC2  pEC50 (Enterovirus B; viral replication, inhibitor; Vero, B4): < 4.00
Cl.Oc1cccc2c1[nH]c1c(C3=CC4(O)CC/C=C\CCCCN5CCC3C3(CC6/C=C\CCCCN6C43)C5)nccc12 (single isomer, unassigned; (+))  IC50 (SK-MEL; cell growth or viability, neutral red; 48 h): 0.78 µg/mL
COC(=O)c1cc(-c2cccc(NC(=S)Nc3ccccc3Cl)c2)on1  MIC (Acinetobacter baumannii; microbial growth, broth dilution; BAA1605): > 64 µg/mL
COc1cccc2c1C(=O)c1c(O)c3c(c(O)c1C2=O)C[C@@](O)(C(=O)CO)C[C@@H]3O[C@H]1C[C@H](N)[C@H](O)[C@H](C)O1  IC50 (SK-MEL; cell growth or viability; 48 h): 1.1 µg/mL
COC(=O)c1cc(-c2cccc(NC(=S)NC3CCCCC3)c2)on1  MIC (Acinetobacter baumannii; microbial growth, broth dilution; BAA1605): > 64 µg/mL
CC1CC(C)(C)CC2(C1)SC(C)C(=O)N2NC(=O)c1[nH]c2ccc(Cl)cc2c1-c1ccccc1 (stereo not shown)  pEC50 (Enterovirus B; viral replication, inhibitor; Vero, B4): < 4.00
COc1ccc2[nH]cc(CCNc3nccc(Nc4cccc5c4ccn5C)n3)c2c1  pIC50 (BXPC-3; cell growth or viability, fluorescence; 72 h): 8.10
C1COCCN1.COc1ccc(/C=C\c2cc(I)c(OC)c(I)c2)cc1OP(=O)(O)O  GI50 (BXPC-3; cell growth or viability, SRB; 48 h): 0.35 µg/mL
N#CC(C#N)=NNc1cccc(Cl)c1  pIC50 (human Hepatocyte; cell growth or viability): 5.32
CN[C@@H]1[C@H](O)[C@H](NC)[C@H]2O[C@@]3(O)C(=O)C[C@@H](C)O[C@H]3O[C@@H]2[C@H]1O  MIC (Proteus mirabilis; microbial growth, broth dilution; ATCC25933): > 200 µg/mL
COC(=O)c1cc(-c2cccc(NC(=O)Nc3ccc(C(F)(F)F)cc3)c2)on1  MIC (Acinetobacter baumannii; microbial growth, broth dilution; BAA1605): > 64 µg/mL
CO[C@H]1/C=C/O[C@@]2(C)Oc3c(C)c(O)c4c(O)c(c(/C=N/N5CCN(C)CC5)c(O)c4c3C2=O)NC(=O)/C(C)=C\C=C\[C@H](C)[C@H](O)[C@@H](C)[C@@H](O)[C@@H](C)[C@H](OC(C)=O)[C@@H]1C  MIC (Mycobacterium kansasii; microbial growth; 6 days): < 0.78 µM
